Values after ≈ are worked out from the molar mass of the structure shown.
Experiments:
Staphylococcus aureus [1] = assay: Antibacterial activity against penicillin-resistant Staphylococcus aureus ATCC 31007 by broth microdilution method; type: functional
How it was run: (§1)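 MIC by standard NCCLS broth microdilution against resistant S. aureus strains, reported in µg/mL. Clarithromycin and azithromycin were run alongside as references.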

Streptococcus pneumoniae [2] = assay: Antibacterial activity against erythromycin-resistant Streptococcus pneumoniae B1 by broth microdilution method; type: functional
How it was run: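 MIC by standard NCCLS broth microdilution, reported in µg/mL. The strain expresses the ermB gene. Clarithromycin and azithromycin were run alongside as references.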

Staphylococcus aureus [3] = assay: Antibacterial activity against methicillin-resistant Staphylococcus aureus ATCC 43300 by broth microdilution method; type: functional; how it was run: as §1
Bacillus subtilis = assay: Antibacterial activity against penicillin-susceptible Bacillus subtilis ATCC9372 by broth microdilution method; type: functional
How it was run: (§2)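 MIC determined by standard broth microdilution per NCCLS recommendations, read as minimal inhibitory concentration in µg/mL. Standard ATCC strains tested alongside the other panel strains, with clarithromycin and azithromycin as reference agents.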

Streptococcus pneumoniae [4] = assay: Antibacterial activity against erythromycin-resistant Streptococcus pneumoniae AB11 by broth microdilution method; type: functional
How it was run: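 MIC by standard NCCLS broth microdilution, reported in µg/mL. The strain expresses the ermB and mefA genes. Clarithromycin and azithromycin were run alongside as references.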

Streptococcus pyogenes = assay: Antibacterial activity against erythromycin-resistant Streptococcus pyogenes R1 by broth microdilution method; type: functional
How it was run: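 MIC by standard NCCLS broth microdilution, reported in µg/mL. The strain is a clinically isolated erythromycin-resistant strain. Clarithromycin and azithromycin were run alongside as references.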

Staphylococcus aureus [5] = assay: Antibacterial activity against erythromycin-susceptible Staphylococcus aureus ATCC 25923 by broth microdilution method; type: functional; how it was run: as §2
Pseudomonas aeruginosa = assay: Antibacterial activity against penicillin-susceptible Pseudomonas aeruginosa ATCC 27853 by broth microdilution method; type: functional; how it was run: as §2
[6] = Chemical stability of the compound in pH 7.4 phosphate solution after 24 hrs by HPLC analysis; type: physicochemical; settings: buffer, pH 7.4, 24 h
How it was run: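 Compound held in phosphate solution (pH = 7.4) at 25 °C and monitored by HPLC over 24 h. Stability judged from change in peak area.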

CO[C@]1(C)C[C@@H](C)[C@H](OC(=O)c2ccc(C)cc2)[C@H](C)CN(C)CCOC(=O)[C@H](C)C(=O)[C@H](C)[C@H]1O[C@@H]1O[C@H](C)C[C@H](N(C)C)[C@H]1OC(=O)c1ccc(C)cc1
MIC (Staphylococcus aureus [1]): > 256 µg/mL
MIC (Streptococcus pneumoniae [2]): > 256 µg/mL
MIC (Staphylococcus aureus [3]): > 256 µg/mL
MIC (Bacillus subtilis): > 128 µg/mL
MIC (Streptococcus pneumoniae [4]): > 256 µg/mL
MIC (Streptococcus pyogenes): > 256 µg/mL
MIC (Staphylococcus aureus [5]): 128 µg/mL (≈ 164 µM)
MIC (Pseudomonas aeruginosa): > 128 µg/mL
Stabilty [6]: Stable

CO[C@]1(C)C[C@@H](C)[C@H](OC(=O)c2ccc(Cl)cc2)[C@H](C)CN(C)CCOC(=O)[C@H](C)C(=O)[C@H](C)[C@H]1O[C@@H]1O[C@H](C)C[C@H](N(C)C)[C@H]1OC(=O)c1ccc(Cl)cc1
MIC (Staphylococcus aureus [1]): > 256 µg/mL
MIC (Streptococcus pneumoniae [2]): 128 µg/mL (≈ 156 µM)
MIC (Staphylococcus aureus [3]): > 256 µg/mL
MIC (Bacillus subtilis): > 128 µg/mL
MIC (Streptococcus pneumoniae [4]): > 256 µg/mL
MIC (Streptococcus pyogenes): > 256 µg/mL
MIC (Staphylococcus aureus [5]): 128 µg/mL (≈ 156 µM)
MIC (Pseudomonas aeruginosa): > 128 µg/mL
Stabilty [6]: Stable

Source: ChEMBL document CHEMBL4811269, “Design, synthesis and antibacterial evaluation of novel C-11, C-9 or C-2'-substituted 3-O-descladinosyl-3-ketoclarithromycin derivatives” (Bioorg Med Chem Lett, 2021)
